{"source": "ChEMBL document CHEMBL4316597", "about": "“Design, Synthesis, and Biological Evaluation of Itaconic Acid Derivatives as Potential Anti-Influenza Agents” (J Med Chem, 2019)", "key": {"[1]": {"assay": "Selectivity ratio of CC50 for MDCK cells to EC50 for oseltamivir resistant-Influenza A virus A/TW/7855/09 (H1N1)", "assay_type": "toxicity", "settings": "dog, read-out: Ratio CC50/EC50", "in_short": "(§1)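 MDCK cells (2 × 10^4/well, E10, 16–24 h) infected at nine-fold TCID50 with compound for 72 h, 37 °C, 5% CO2. Cells were fixed in 4% paraformaldehyde and stained with crystal violet; EC50 is from Reed–Muench. For CC50, cells had compound alone for 72 h, then MTT 3 h, DMSO, A570, Reed–Muench. SI = CC50/EC50; three independent experiments.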"}, "[2]": {"assay": "Selectivity ratio of CC50 for MDCK cells to EC50 for oseltamivir resistant-Influenza A virus A/TW/6663/09 (H1N1)", "assay_type": "toxicity", "settings": "dog, read-out: Ratio CC50/EC50", "in_short": "as §1"}, "Influenza A virus [3]": {"tested_on": "Influenza A virus", "assay": "Antiviral activity against oseltamivir resistant-Influenza A virus A/TW/7855/09 (H1N1) infected in MDCK cells after 72 hrs by crystal violet-staining based assay", "assay_type": "functional, organism-based", "in_short": "(§2)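 Cells seeded at 2 × 10^4/well in E10 (DMEM, 10% FBS), 16–24 h at 37 °C/5% CO2, washed with DPBS, then infected at nine-fold TCID50 with or without serial compound concentrations. Influenza is run in MDCK and enterovirus/rhinovirus in RD. Incubated 72 h, fixed in 4% paraformaldehyde, stained with 0.1% crystal violet, and read for cell density. EC50 = 50% CPE inhibition by Reed–Muench; mean ± S.D. of at least three runs.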"}, "Influenza A virus [4]": {"tested_on": "Influenza A virus", "assay": "Antiviral activity against oseltamivir resistant-Influenza A virus A/TW/6663/09 (H1N1) infected in MDCK cells after 72 hrs by crystal violet-staining based assay", "assay_type": "functional, organism-based", "in_short": "as §2"}}, "data": [{"molecule": "C=C(CC(=O)Nc1ccc(F)cc1F)C(=O)Nc1ccc(F)cc1F", "values": [{"measurement": "selectivity ratio", "setting": "[1]", "result": 33}, {"measurement": "selectivity ratio", "setting": "[2]", "result": 18}, {"measurement": "EC50", "setting": "Influenza A virus [3]", "result": 2.6, "unit": "µM"}, {"measurement": "EC50", "setting": "Influenza A virus [4]", "result": 4.83, "unit": "µM"}]}]}
